Screening results as filed in PubChem BioAssay.
Rows were chosen to be rich in hits. Some 1.4% of all compounds tested hit in one or more screens of this group.
CTSL1 counter = cathepsin L1 inhibition, PFM18AAP counter-screen; recombinant F. hepatica cathepsin L1, Z-Leu-Arg-MCA fluorescence; inhibition, % at 5.96 µM; actives 0.49% (n = 300,000);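 active = inhibition above the mean of all tested compounds plus 3 SD, set per screening campaign, cut at about 17% in these data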;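 also: 0% = plate median of test compound wells and 100% = 1 µM Z-Phe-Ala-diazomethylketone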
ATG4B inh = blocks human ATG4B protease cleavage of LC3 substrate; inhibition, % at 8.33 µM; actives 0.51% (n = 340,000); ATG4B cleavage of LC3-PLA2, NBD-HPC fluorescence, 1 h; Q9Y4P1; AID 504462; in the data active = inhibition above about 40%
Target sequence (Q9Y4P1 whole entry, looked up): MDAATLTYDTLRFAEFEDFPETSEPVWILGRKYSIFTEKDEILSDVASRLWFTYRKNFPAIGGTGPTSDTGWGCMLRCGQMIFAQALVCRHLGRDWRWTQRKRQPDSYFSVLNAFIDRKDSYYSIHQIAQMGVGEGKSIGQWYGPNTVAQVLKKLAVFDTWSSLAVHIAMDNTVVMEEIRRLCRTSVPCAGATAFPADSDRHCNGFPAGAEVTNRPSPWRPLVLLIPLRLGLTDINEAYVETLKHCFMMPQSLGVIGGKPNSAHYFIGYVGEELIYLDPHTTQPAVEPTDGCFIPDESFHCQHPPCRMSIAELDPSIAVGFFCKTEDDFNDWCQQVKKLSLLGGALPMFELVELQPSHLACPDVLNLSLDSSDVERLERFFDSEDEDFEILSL
Diaphorase inh = inhibits diaphorase or chemically oxidizes, flagging diaphorase assay artifacts. diaphorase resazurin-to-resorufin fluorescence, NADH, 16 min; bacterial (C. kluyveri) enzyme, not human. inhibition, % at 20 µM. actives 0.69% (n = 190,000). AID 1217;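 active = primary screen inhibition at 20 µM above a set limit, cut at about 50% in these data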;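 also: plate controls were DMSO with full reaction for no effect and wells lacking NADH for full effect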
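Benchmarks: positive control wells lacking NADH, neutral wells with DMSO only. System: bacterial diaphorase enzyme (C. kluyveri). Input: 0.14 U/mL diaphorase, enzyme working solution. Detection: resorufin fluorescence, excitation 544 nm, emission 590 nm. Times: 16-min room-temperature incubation before reading.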
Diaphorase act = diaphorase activation or chemical reduction counter-screen; actives 0.005% (n = 190,000); Diaphorase/resazurin coupled assay, resorufin fluorescence, 16 min; stronger effect = higher value; 1 = vehicle wells, 0 = NADH-free wells; activation factor at 20 µM;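 active = diaphorase activity raised at least twofold by the compound at 20 µM; inactive = activation factor below 2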
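Measured by – red resorufin fluorescence at 544/590 nm excitation/emission · Test system – Clostridium kluyveri diaphorase, purified enzyme · Incubation – reaction time 16 min, room temperature · Buffer or medium – 50 mM HEPES pH 7.4 with 4.542 mM MgCl2, 0.005% Tween 20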
HKDC1 inhibitor = blocks human hexokinase HKDC1 activity; Q2TB90; recombinant HKDC1, G6PDH/diaphorase resazurin coupled fluorescence; inhibition, % at 20 µM; actives 0.16% (n = 340,000);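 active = inhibition above about 35% when tested at 20 µM, limit read from the data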;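 also: plate controls were DMSO wells with enzyme for no effect and DMSO wells lacking enzyme for full effect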
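System: Recombinant HKDC1 hexokinase | Amount: HKDC1 at 5 µg/mL | Reagent: Glucose with 1 mM ATP | Doses: Single 20 µM dose | Incubation: Reaction time 90 min, room temperature, protected from light | Signal: Coupled resazurin fluorescence, excitation 525 nm, emission 613 nm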
Starred values were filed as active, the others as inactive.

Results for O=C(O[C@@H]1OC2COC(=O)c3cc(O)c(O)c(O)c3-c3c(cc(O)c(O)c3O)C(=O)O[C@@H]([C@H]1O)[C@@H]2O)c1cc(O)c(O)c(O)c1 ?
CTSL1 counter: -2; ATG4B inh: 14; Diaphorase inh: 62*; Diaphorase act: 0.4; HKDC1 inhibitor: 7

How did Cc1cc(C)nc(N/N=C/c2cccc(Cl)c2)n1 do in these assays?
CTSL1 counter: -3; ATG4B inh: -5; Diaphorase inh: 3; Diaphorase act: 1; HKDC1 inhibitor: -9

Results for COc1cc(O)c2c(c1)OC(c1ccc(O)cc1)CC2=O (stereo not given) ?
CTSL1 counter: 3; ATG4B inh: -14; Diaphorase inh: 57*; Diaphorase act: 0.4; HKDC1 inhibitor: 2

What do the screens show for `COc1cc2nc(=S)n3[nH]c(CCn4nc(C)cc4C)nc3c2cc1OC`?
CTSL1 counter: 7; ATG4B inh: -10; Diaphorase inh: 92*; Diaphorase act: 0.1; HKDC1 inhibitor: 19

How did CC(/C=C1\SC(=S)N(CCCC(=O)Nc2ccc(C(=O)O)c(O)c2)C1=O)=C\c1ccccc1 do in these assays?
CTSL1 counter: 4; ATG4B inh: 41*; Diaphorase inh: 22; Diaphorase act: 0.8; HKDC1 inhibitor: 16

What do the screens show for `CN1CCN(C2=C(Cl)C(=O)N(c3ccc(Cl)cc3)C2=O)CC1`?
CTSL1 counter: 20*; ATG4B inh: 1; Diaphorase inh: 5; Diaphorase act: 1; HKDC1 inhibitor: 0

Results for Cc1nn(-c2cccc(Cl)c2)c2nc(-c3ccco3)cc(C(=O)O)c12 ?
CTSL1 counter: 2; ATG4B inh: 7; Diaphorase inh: 34; Diaphorase act: 0.7; HKDC1 inhibitor: 2

What do the screens show for `NC(=O)CC1Nc2cccc3cccc(c23)NC1=O` (stereo not given)?
CTSL1 counter: 2; ATG4B inh: 2; Diaphorase inh: 56*; Diaphorase act: 0.4; HKDC1 inhibitor: 0

What do the screens show for `CN(C)CCC(O)(c1ccccc1)c1ccccc1Cl` (stereo not given)?
ATG4B inh: -3; HKDC1 inhibitor: 0

How did CCOC(=O)c1c(NC(=O)CCl)sc(CN(C)C)c1-c1ccccc1 do in these assays?
CTSL1 counter: 22*; ATG4B inh: -5; Diaphorase inh: 9; Diaphorase act: 0.9; HKDC1 inhibitor: 6

What do the screens show for `Nc1c(C(=O)c2ccccc2)sc(Nc2ccccc2)c1S(=O)(=O)c1ccccc1`?
CTSL1 counter: 19*; ATG4B inh: -8; Diaphorase inh: 28; Diaphorase act: 0.7; HKDC1 inhibitor: 3

What do the screens show for `CCCn1cc(C(CC(=O)O)C(=O)O)c2ccccc21` (stereo not given)?
CTSL1 counter: 17*; ATG4B inh: 3; Diaphorase inh: 4; Diaphorase act: 1; HKDC1 inhibitor: -6

Results for CC(/C=C1\SC(=S)N(NC(=O)c2ccccc2C)C1=O)=C\c1ccccc1 ?
CTSL1 counter: 2; ATG4B inh: 23; Diaphorase inh: 23; Diaphorase act: 0.8; HKDC1 inhibitor: 2

How did O=C(Nc1ccc2c(c1)OCCO2)N1CCN(c2ccc(F)cc2)CC1 do in these assays?
CTSL1 counter: -3; ATG4B inh: 0; Diaphorase inh: 8; Diaphorase act: 0.9; HKDC1 inhibitor: -2

How did O=C(CSc1nnc(C2CCCCC2)o1)N1CCCCC1 do in these assays?
CTSL1 counter: 23*; ATG4B inh: 2; Diaphorase inh: 9; Diaphorase act: 0.9; HKDC1 inhibitor: -3

What do the screens show for `O=C(CN1C(=O)NC2(CCCc3ccccc32)C1=O)NCc1cccs1` (stereo not given)?
ATG4B inh: 0; HKDC1 inhibitor: -3

Results for O=C(CSc1nnc(CCCN2C(=O)c3cccc4cccc(c34)C2=O)n1-c1ccccc1)NCCCN1CCOCC1 ?
CTSL1 counter: 4; ATG4B inh: 4; Diaphorase inh: 55*; Diaphorase act: 0.5; HKDC1 inhibitor: 9

Results for O=C(c1ccc2c(=O)n(Cc3ccc(Cl)cc3)c(=S)[nH]c2c1)N1CCCC1 ?
CTSL1 counter: 1; ATG4B inh: 6; HKDC1 inhibitor: -4

What do the screens show for `Nc1cc(N)c(OCC(F)(F)F)cc1OCC(F)(F)F`?
CTSL1 counter: 9; ATG4B inh: -8; Diaphorase inh: 50*; Diaphorase act: 0.5; HKDC1 inhibitor: 21

How did CCc1ccc(N2C(=O)C(Cl)=C(N3CCOCC3)C2=O)cc1 do in these assays?
CTSL1 counter: 32*; ATG4B inh: -11; Diaphorase inh: -3; Diaphorase act: 1; HKDC1 inhibitor: -3

What do the screens show for `O=c1c(O[C@@H]2O[C@H](CO)[C@@H](O)[C@H](O)[C@H]2O)c(-c2ccc(O)cc2)oc2cc(O)cc(O)c12`?
ATG4B inh: -3; HKDC1 inhibitor: 1

How did CN=c1scc(-c2ccc([N+](=O)[O-])cc2)n1/N=C/c1ccco1 do in these assays?
CTSL1 counter: 0; ATG4B inh: -11; Diaphorase inh: 2; Diaphorase act: 1; HKDC1 inhibitor: -5

Results for COC(=O)c1ccc(COc2ccccc2/C=C/C(=O)c2ccc(OCC(=O)O)cc2)cc1 ?
CTSL1 counter: 11; ATG4B inh: 6; HKDC1 inhibitor: 10

How did CCNC(=O)C(=O)N/N=C/c1cc([N+](=O)[O-])ccc1O do in these assays?
CTSL1 counter: 4; ATG4B inh: -11; Diaphorase inh: 53*; Diaphorase act: 0.5; HKDC1 inhibitor: -18

What do the screens show for `CC(C)C(=O)Nc1nnc(CSCc2ccccc2F)s1`?
CTSL1 counter: -2; ATG4B inh: -10; Diaphorase inh: -1; Diaphorase act: 1; HKDC1 inhibitor: -1

How did Cc1nnc(Sc2cc(NCCCO)c([N+](=O)[O-])c3nonc23)s1 do in these assays?
ATG4B inh: -7; Diaphorase inh: 59*; Diaphorase act: 0.4; HKDC1 inhibitor: 22

What do the screens show for `O=C(CCC1CCCNC1)c1ccccc1` (stereo not given)?
CTSL1 counter: 7

Results for CC[C@]12c3[nH]c4ccccc4c3CCN1C(=O)C(CC(=O)NCCCN(C)C)C[C@@H]2C(=O)N1CCN(C(=O)C2CC2)CC1 (stereo not given in full) ?
ATG4B inh: 0; HKDC1 inhibitor: -5

What do the screens show for `Cc1ccc(-n2c(-c3ccccc3)c[n+]3c2CCC3)cc1`?
CTSL1 counter: -3; ATG4B inh: -4; Diaphorase inh: 79*; Diaphorase act: 0.2; HKDC1 inhibitor: -7

How did Cc1ccc(NC(=O)CSc2nnc(-c3cccnc3)s2)cc1 do in these assays?
CTSL1 counter: 0; ATG4B inh: -3; Diaphorase inh: -9; Diaphorase act: 1.1; HKDC1 inhibitor: -6
